One test deals with A549. As to the kind of experiment: Cytotoxicity against human A549 cells incubated for 72 hrs by CyQuant NF cell proliferation assay. The test is classed as functional, cell-based. The note with it: A549, 72 h. Summed up:
(§1)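 Cells seeded at 4,000 per well and treated 20 h later with serially diluted compounds for 72 h at 37 °C, 5% CO2. Medium containing penicillin 100 U/mL and streptomycin 100 μg/mL. Medium then replaced with CyQuant NF dye-binding solution for 60 min at 37 °C and fluorescence read on a plate reader. Triplicates in two independent trials. IC50 reported. In the second trial, sample concentration was set by colorimetry against a standard curve.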

A further test has as its system MDA-MB-231. As to the kind of experiment: Cytotoxicity against human MDA-MB-231 cells incubated for 72 hrs by CyQuant NF cell proliferation assay. It is filed as functional, cell-based. Particulars: MDA-MB-231, 72 h. Summed up:
as §1

The next test concerns DU-145. As to the kind of experiment: Cytotoxicity against human DU145 cells incubated for 72 hrs by CyQuant NF cell proliferation assay. It is filed as functional, cell-based. Particulars: DU-145, 72 h. Summed up:
as §1

For test [1], the target named is Beta-secretase 1 (Homo sapiens) (UniProt P56817). As to the kind of experiment: Inhibition of BACE1 (unknown origin) up to 30 uM.
Beta-secretase 1 (Homo sapiens), sequence (P56817 whole entry): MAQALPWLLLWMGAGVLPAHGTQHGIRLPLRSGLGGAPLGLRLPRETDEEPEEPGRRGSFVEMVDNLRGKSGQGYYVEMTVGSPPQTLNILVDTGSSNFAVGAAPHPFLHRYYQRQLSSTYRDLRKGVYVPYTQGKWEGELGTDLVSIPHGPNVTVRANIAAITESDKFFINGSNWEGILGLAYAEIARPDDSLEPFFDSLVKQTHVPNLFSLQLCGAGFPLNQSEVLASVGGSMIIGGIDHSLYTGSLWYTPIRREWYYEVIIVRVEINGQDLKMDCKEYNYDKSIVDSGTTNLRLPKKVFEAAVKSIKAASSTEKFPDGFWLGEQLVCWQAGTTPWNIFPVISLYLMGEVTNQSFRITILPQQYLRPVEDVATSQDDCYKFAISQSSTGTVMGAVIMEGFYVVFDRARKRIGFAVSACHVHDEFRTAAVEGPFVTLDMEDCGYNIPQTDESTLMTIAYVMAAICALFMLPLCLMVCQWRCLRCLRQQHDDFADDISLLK

Molecules are shown by their SMILES. The source made the active and inactive calls. The calls are words filed in the database; no cut-off is given here.

As usually defined, the IC50 is the midpoint of a concentration-inhibition curve. High values mean lower potency, low ones higher potency. In the case of `COC(CC1OC(=O)CC(O)CCCC(=O)CC(C)c2coc(n2)-c2coc(n2)-c2coc(n2)/C=C/CC(OC)C1C)C(C)CCC(O)C(C)C(OC(C)=O)C(C)/C=C/N(C)C=O` (stereo unspecified), the half-maximal inhibitory concentration (IC50) in the test on A549 was in the range of 0.6 to 0.68 µM; in the test on MDA-MB-231, 0.58 to 0.76 µM; in the test on DU-145, 0.76 to 0.85 µM.
Turning to `COCC(OC)C(=O)OC(CCC(C)C(CC1OC(=O)CC(O)CCCC(=O)CC(C)c2coc(n2)-c2coc(n2)-c2coc(n2)/C=C/CC(OC)C1C)OC)C(C)C(OC(C)=O)C(C)/C=C/N(C)C=O` (stereo unspecified), the half-inhibitory concentration (IC50) with A549 was 0.26 to 0.33 µM; in the test on MDA-MB-231, 0.29 µM; in the test on DU-145 it was 0.28 to 0.34 µM. For the same compound, the inhibition entry in test [1] was “inactive”.
As to `CO[C@H]1C/C=C/c2nc(co2)-c2nc(co2)-c2nc(co2)[C@@H](C)CC(=O)CCC[C@H](O)CC(=O)O[C@@H](C[C@H](OC)[C@@H](C)CCC(=O)[C@H](C)[C@H](OC(C)=O)[C@H](C)/C=C/N(C)C=O)[C@@H]1C`, the values for the IC50 in the test on A549, in the test with MDA-MB-231 and with DU-145 were 0.28 to 0.29 µM, 0.23 to 0.25 µM and 0.25 to 0.26 µM, respectively. In addition, the inhibition result in test [1] was “inactive”.

The values above are taken from ChEMBL document CHEMBL4033606, “Ulapualides C-E Isolated from a Hawaiian Hexabranchus sanguineus Egg Mass” (J Nat Prod, 2017).
